Measured values published in article PMC10448692 (ACS Omega, 2023).

Assays:
[1] = Lipophilicity by shake flask, n-octanol/water partition; type: physicochemical; conditions: room temperature
In short: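 Shake-flask method. Each compound was added separately to n-octanol and to double-distilled water and shaken 24 h at room temperature to saturate each phase. Undissolved solid was removed by centrifugation or filtration, and the saturated solution was evaporated to dryness. Residue weight gave solubility, from which logS and logP were computed.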

[2] = system: DNA (PDB ID: 1BNA); conditions: reported docking; cited from earlier work

Row | Compound | experimental logP [1] | experimental logP ([1]; listed as Gly) | docking energy with DNA [2]
1 | NCC(=O)O [gly, Glycine] | −2.7 | –2.76 | 
2 | O=C(O)CNC1CCCCC1 [CHgly, cyclohexyl glycine] |  |  | -5.71 kcal/mol
